Data set [1] deals with T1, Glucocorticoid receptor (Homo sapiens, UniProt P04150).
T1 sequence (P04150 whole entry): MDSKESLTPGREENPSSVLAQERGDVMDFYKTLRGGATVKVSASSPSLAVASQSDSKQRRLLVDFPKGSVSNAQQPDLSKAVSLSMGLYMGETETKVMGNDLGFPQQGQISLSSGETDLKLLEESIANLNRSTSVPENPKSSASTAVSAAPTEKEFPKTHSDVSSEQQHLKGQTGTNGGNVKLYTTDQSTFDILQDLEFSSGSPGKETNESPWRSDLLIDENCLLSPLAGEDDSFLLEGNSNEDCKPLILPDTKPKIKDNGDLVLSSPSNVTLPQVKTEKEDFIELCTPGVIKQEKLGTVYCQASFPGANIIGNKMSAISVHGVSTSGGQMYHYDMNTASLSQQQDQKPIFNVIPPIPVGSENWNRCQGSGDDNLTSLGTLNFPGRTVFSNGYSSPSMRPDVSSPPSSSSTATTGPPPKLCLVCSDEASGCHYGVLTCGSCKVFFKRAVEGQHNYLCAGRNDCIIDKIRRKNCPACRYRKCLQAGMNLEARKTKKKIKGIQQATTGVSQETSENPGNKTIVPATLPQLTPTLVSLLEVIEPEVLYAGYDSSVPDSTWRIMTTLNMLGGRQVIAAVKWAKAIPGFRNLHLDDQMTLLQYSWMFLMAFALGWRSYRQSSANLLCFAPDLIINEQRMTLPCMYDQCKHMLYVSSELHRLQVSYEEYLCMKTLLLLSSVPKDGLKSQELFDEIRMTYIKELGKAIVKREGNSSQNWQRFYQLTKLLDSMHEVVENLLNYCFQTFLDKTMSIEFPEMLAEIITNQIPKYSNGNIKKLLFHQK
The experiment in a line: Displacement of [3H]methyltrienolone from human glucocorticoid receptor expressed in HEK293 cells. It is filed as cell-based. (In general: Displacement assays read how much labelled ligand stays bound in the presence of the test substance.)

For data set [2], the target named is T2, Mineralocorticoid receptor (Homo sapiens) (UniProt P08235).
T2 sequence (whole entry): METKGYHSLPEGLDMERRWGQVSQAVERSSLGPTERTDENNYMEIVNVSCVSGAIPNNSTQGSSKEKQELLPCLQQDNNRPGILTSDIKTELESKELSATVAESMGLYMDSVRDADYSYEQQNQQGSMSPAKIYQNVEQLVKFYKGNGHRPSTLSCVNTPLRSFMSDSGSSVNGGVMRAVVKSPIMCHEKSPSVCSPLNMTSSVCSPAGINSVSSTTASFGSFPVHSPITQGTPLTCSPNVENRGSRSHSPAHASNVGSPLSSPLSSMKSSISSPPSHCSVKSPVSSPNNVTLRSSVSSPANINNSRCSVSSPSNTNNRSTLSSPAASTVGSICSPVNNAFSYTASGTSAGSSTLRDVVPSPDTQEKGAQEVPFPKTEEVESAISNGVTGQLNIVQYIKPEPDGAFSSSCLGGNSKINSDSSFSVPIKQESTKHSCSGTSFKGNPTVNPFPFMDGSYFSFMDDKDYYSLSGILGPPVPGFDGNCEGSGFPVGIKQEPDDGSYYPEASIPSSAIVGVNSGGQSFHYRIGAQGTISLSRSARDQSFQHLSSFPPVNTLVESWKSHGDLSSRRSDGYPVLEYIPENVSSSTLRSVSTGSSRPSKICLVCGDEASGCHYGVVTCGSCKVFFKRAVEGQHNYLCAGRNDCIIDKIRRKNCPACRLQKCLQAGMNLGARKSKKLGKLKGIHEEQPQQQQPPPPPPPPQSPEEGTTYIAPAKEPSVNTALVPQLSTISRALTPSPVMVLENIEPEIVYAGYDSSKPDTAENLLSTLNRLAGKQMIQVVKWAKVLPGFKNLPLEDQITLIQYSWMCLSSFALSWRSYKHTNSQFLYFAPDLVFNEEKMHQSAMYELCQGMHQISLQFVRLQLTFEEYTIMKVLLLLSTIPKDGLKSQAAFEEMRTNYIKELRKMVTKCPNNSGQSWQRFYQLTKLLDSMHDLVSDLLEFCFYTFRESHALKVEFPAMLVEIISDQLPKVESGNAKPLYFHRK
Put plainly: Antagonist activity at human mineralocorticoid receptor expressed in HEK293 cells assessed as inhibition of […]-induced transcriptional activity by GRE-driven luciferase reporter gene assay relative to untreated control. The class given is functional, cell-based. The conditions noted are these: concentration not given here. On the set-up: concentration or dose not given beside the values. In short, it runs like this:
(§1)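 Transcription assay in HEK293 cells cotransfected with full-length human receptor. Values are geometric means of at least duplicate determinations.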

Data set [3] concerns the target T3, Mineralocorticoid receptor (Homo sapiens, UniProt P08235).
T3 sequence (P08235 whole entry): T2 sequence (whole entry)
Put plainly: Displacement of [3H]methyltrienolone from human mineralocorticoid receptor expressed in HEK293 cells. The class given is cell-based. The gist of the method: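 Competitive binding to recombinant full-length human receptors against tritium-labelled standards. Values are geometric means of at least duplicate determinations.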

The target in data set [4] is T3, Mineralocorticoid receptor. The experiment in a line: Antagonist activity at human mineralocorticoid receptor expressed in HEK293 cells assessed as inhibition of […]-induced transcriptional activity by GRE-driven luciferase reporter gene assay. It is filed as functional, cell-based. The gist of the method: as §1
In general terms: In a reporter assay the amount or activity of a reporter protein is the signal.

Data set [5] in a line: Clearance in rat. The class given is ADME, organism-based. The conditions noted are these: in vivo. In short, it runs like this:
(§2)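 Compound given to rats as an oral suspension. Bioavailability, tmax, elimination half-life, volume of distribution and clearance determined.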

Data set [6] concerns Oryctolagus cuniculus. Put plainly: Agonist activity at progesterone receptor in estrogen-primed immature New Zealand White rabbit assessed as stimulation of progesterone-induced endometrial transformation at 30 mg/kg, sc by McPhail assay. The class given is functional, organism-based. The arrangement: dose 30 mg/kg. In short, it runs like this:
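Immature rabbits primed with estrogen, dosed sc without progesterone. Endometrial transformation scored by McPhail Index.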

Data set [7] can be described thus: Volume of distribution in rat. The class given is ADME, organism-based. Conditions: in vivo. In short, it runs like this: as §2
The nature of data set [8]: Oral bioavailability in rat. It is filed as ADME, organism-based. The conditions noted are these: in vivo. The gist of the method:
as §2

The nature of data set [9]: Elimination half life in rat. The conditions noted are these: in vivo. It is filed as ADME, organism-based. The gist of the method:
as §2

Data set [10] has as its system Rattus norvegicus. Put plainly: Antagonist activity at progesterone receptor in orally dosed ovariectomized Sprague-Dawley rat assessed as reversal of R5020-induced down-regulation of estradiol-induced increase in complement 3 mRNA expression by C3 rat uterine assay. It is filed as functional. Conditions: po. In short, it runs like this: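 Ovariectomized rats dosed orally (mg/kg dose response). Estrogen (E2, 0.05 mg/kg) induces complement C3 mRNA in uterus. Progestin R5020 (0.1 mg/kg) down-regulates it. Read-out is reversal of the R5020 effect, expressed as fold over asoprisnil (5 mg/kg). ED50 derived from the dose response.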

Data set [11] relates to Oryctolagus cuniculus. The experiment in a line: Antagonist activity at progesterone receptor in estrogen-primed immature New Zealand White rabbit assessed as inhibition of progesterone-induced endometrial transformation at 1 mg/kg, sc by McPhail assay. It is filed as functional, organism-based. On the set-up: dose 1 mg/kg. The gist of the method: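 Immature rabbits primed with estrogen, given progesterone 1 mg/kg with test compound at various sc doses. Endometrial transformation scored by McPhail Index.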

The nature of data set [12]: Tmax in rat. The class given is ADME, organism-based. The conditions noted are these: in vivo. The gist of the method:
as §2

Active and inactive are the calls of the source. The rule behind the calls is not given here.

What is called Ki is the dissociation constant of the complex between target and ligand, obtained from inhibition or displacement. By inhibition is commonly meant the drop in the measured response relative to a control, in per cent. By IC50 is commonly meant the concentration that inhibits the measured activity by half. For `CC[C@@H](C)n1cc(-c2ccc(C#N)cc2)c2ccc(NS(C)(=O)=O)cc21`, the inhibition constant (Ki) is 0.78 µM in data set [1] and 1.44 µM in [3]. The inhibition in data set [2] was 39.2%. For the same compound, the concentration for half-maximal inhibition (IC50) in data set [4] is above 10 µM.
The matching figures for `Cc1cc(-c2cn(C(C)C)c3cc(NS(C)(=O)=O)ccc23)ccc1C#N`: 0.157 µM, 0.126 µM, 56% and above 10 µM.
The corresponding values for `CC(C)n1cc(-c2ccc(C#N)cc2)c2ccc(NS(C)(=O)=O)cc21` are 1.53 µM, 1.49 µM, 36.6% and above 10 µM.
For `COc1ccc(C(c2ccccc2)c2c[nH]c3ccccc23)cc1` (stereo not drawn), the Ki was 0.0502 µM in data set [1] and 0.0868 µM in [3]. For the same compound, the inhibition in [2] amounted to 40.8%. In addition, the IC50 in [4] is above 10 µM.
In the case of `CCn1cc(-c2ccc(C#N)cc2)c2ccc(NS(C)(=O)=O)cc21`, the figures for the inhibition constant (Ki) in data set [1] and in [3] were 0.927 µM and 1.77 µM, respectively. For the same compound, the inhibition in data set [2] amounted to 23.8%. Moreover, in [4], the concentration for half-maximal inhibition (IC50) is above 10 µM.
The corresponding values for `Cn1cc(-c2ccc(C#N)cc2)c2ccc(NS(C)(=O)=O)cc21` are above 4.29 µM, above 4.17 µM, -2.2% and above 10 µM.
In general, clearance refers to the volume of plasma or blood freed of the substance per unit of time. Usually Vd stands for the apparent volume that relates the amount in the body to the concentration in plasma or blood. The term bioavailability denotes the share of a dose that reaches the circulation, judged against a reference dose that is usually intravenous. The half-life is the time in which the quantity being followed falls by half. By ED50 is commonly meant the midpoint of the dose-response relation. As a reminder, the Tmax is the time at which the peak concentration occurs. With `CC(C)n1cc(-c2ccc(C#N)c(F)c2)c2ccc(NS(C)(=O)=O)cc21`, the inhibition constant Ki was 0.523 µM in [1] and 0.849 µM in [3]. Besides, in data set [5], the clearance was 2.5 mL/min/kg. Moreover, the inhibition in data set [2] worked out at 50.2%. In addition, the outcome in [6] and in [11] was Active. For the same compound, the volume of distribution (Vd) in data set [7] was determined as 2.3 L/kg. The same compound showed a bioavailability in data set [8] of 31.4%. Moreover, in data set [9], the half-life is 19.8 h. For the same compound, the half-maximal inhibitory concentration (IC50) in data set [4] came to 8.15 µM. Besides, the median effective dose (ED50) in data set [10] is 0.33 mg/kg. Moreover, the Tmax in data set [12] came to 4 h.
In the case of `CC(c1ccc(F)cc1)(c1c[nH]c2c(NS(C)(=O)=O)cccc12)C1CC1` (stereo not drawn), the Ki was 0.00639 µM in [1] and 0.00064 µM in data set [3]. In addition, in data set [2], the inhibition was found to be 76.3%. The IC50 in data set [4] was 0.0641 µM.
The corresponding values for `CC[C@H](C)n1cc(-c2ccc(C#N)cc2)c2ccc(NS(C)(=O)=O)cc21` are 1.86 µM, 1 µM, 43.4% and 9.8 µM.
Regarding `COc1cc(-c2cn(C(C)C)c3cc(NS(C)(=O)=O)ccc23)ccc1C#N`, the inhibition constant (Ki) in data set [1] was 0.977 µM; in [3], 1.39 µM. Besides, in data set [2], the inhibition came to 35.8%. Besides, in data set [4], the IC50 turned out to be 2.42 µM.

Source of the values: ChEMBL document CHEMBL1671834, “Novel 3-aryl indoles as progesterone receptor antagonists for uterine fibroids” (ACS Med Chem Lett, 2011).
